Assay outcomes as filed in PubChem BioAssay.
Most compounds without a hit are left out; they make up all but 0.99% or so of the library.
Rin1 Abl inh: inhibitors of human Rin1-Abl protein interaction; inhibition, % at 7.35 µM; P00519+Q13671; TR-FRET Rin1/Abl binding, biochemical; 360,000 tested, 0.4% active; in the data active = inhibition above about 5%, passing the limit was not always enough
Arr AP2 block: blocks beta-arrestin peptide binding to AP2 adaptin | FITC-arrestin peptide / GST-AP2 beads, flow cytometry; AP2 beta2 appendage carries R879A mutation | inhibition, % at 10 µM | 340,000 tested, 0.31% active;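 active = inhibition above a set limit, near 3 SD of compounds lacking own fluorescence, cut at about 54% in these data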;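 also: plate controls were DMSO wells for no effect and 5 µM unlabelled arrestin peptide for full effect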
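System: GST-AP2 R879A glutathione beads. Medium: PBS with 0.05% Tween 20 and 0.1% BSA. Also added: FITC-arrestin peptide, 50 nM. Incubation: 12 min plus 1 h, RT. Measured by: high-throughput flow cytometry of beads, ex 488, em 535 nm. Evaluation: percent drop in bead-associated FITC signal.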
GSK3beta inhib: blocks human GSK3beta kinase activity; P49841; GST-GSK3beta kinase, ADP-Glo luminescence, 60 min; hits give low values; activity score (negative = inhibition), % at 10 µM; 300,000 tested, 0.038% active; AID 2097;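 active = more than half of replicate wells score below -50%, meaning over 50% inhibition versus plate controls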;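 also: 0% = median DMSO wells and -100% = median GW8510 positive control wells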
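Test system: GST-tagged human GSK3beta kinase, cell-free; evaluation: activity score scaled between in-plate DMSO and GW8510 controls; measured by: ADP-Glo luminescence; incubation: 60 min reaction, RT; benchmarks: DMSO and 20 µM GW8510; reagent: peptide substrate plus 25 µM ATP (final); medium: Tris/MgCl2 kinase buffer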
Dyrk1A ADPGlo: Dyrk1A (rat) kinase inhibition; Q63470; ADP-Glo luminescence, NFATc1 peptide; inhibition, % at 12.5 µM; 310,000 tested, 0.43% active; in the data active = inhibition above about 50%;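 also: plate controls were vehicle with enzyme for no effect and no enzyme for full effect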
GSK3 alpha inh: inhibitors of human GSK-3 alpha kinase; P49840; ADP-Glo luminescence, 60 min; inhibition, % at 10 µM; 320,000 tested, 0.1% active;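 active = more than half of replicates show inhibition above 20%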;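 also: GST-tagged GSK-3 alpha with peptide substrate and 25 µM ATP; 0% = DMSO neutral wells and 100% = GW8510 positive control wells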
Target sequence (P49840 whole entry, looked up): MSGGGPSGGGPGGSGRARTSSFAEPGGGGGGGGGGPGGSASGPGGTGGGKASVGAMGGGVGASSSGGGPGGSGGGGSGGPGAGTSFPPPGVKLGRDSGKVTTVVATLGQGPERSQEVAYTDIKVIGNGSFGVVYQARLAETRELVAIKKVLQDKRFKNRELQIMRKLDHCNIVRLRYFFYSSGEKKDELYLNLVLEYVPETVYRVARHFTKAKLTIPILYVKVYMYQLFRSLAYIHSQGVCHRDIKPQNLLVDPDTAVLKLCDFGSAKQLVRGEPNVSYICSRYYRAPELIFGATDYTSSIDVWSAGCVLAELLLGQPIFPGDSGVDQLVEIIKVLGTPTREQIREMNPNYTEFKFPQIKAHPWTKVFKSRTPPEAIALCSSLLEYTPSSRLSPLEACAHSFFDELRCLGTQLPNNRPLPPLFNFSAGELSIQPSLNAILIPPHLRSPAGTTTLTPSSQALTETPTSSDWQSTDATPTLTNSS
STK33 kinase inh: human STK33 kinase inhibition | 320,000 tested, 0.073% active | AID 2661 | inhibition, % at 10 µM | purified STK33, MBP phosphorylation, ADP-Glo luminescence;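 active = inhibition at or above 25%, using the most active replicate where run in duplicate; inactive = inhibition below 25%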
Arr AP2 CP1: human beta-arrestin and AP2 interaction inhibition, cherry pick; 1,300 tested, 2% active; GST-AP2 beads, FITC arrestin peptide binding, flow cytometry; GST-fused beta2-adaptin appendage, R879A mutant; inhibition, % at 10 µM; shares compounds with Arr AP2 block;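 active = inhibition above a set limit, roughly 3 SD of non-fluorescent compound noise, cut at about 38% in these data; inactive = inhibition at or below that limit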;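 also: loss of bead fluorescence from 50 nM FITC arrestin peptide bound to appendage; 0% = negative control wells and 100% = excess unlabelled arrestin peptide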
GST-FITC bead: counter-screen for beta-arrestin AP2 inhibitors: GST-GSH bead binding | shares compounds with Arr AP2 block | GST-fluorescein binding to GSH beads, fluorescence | inhibition, % at 10 µM | 1,300 tested, 2% active | AID 588338;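 active = inhibition above 50%, about 3 SD of the inhibition seen with non-fluorescent compounds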;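 also: fluorescein maleimide labelled GST captured on 4 micron glutathione beads; higher means more loss of bead fluorescence from quenching or blocked binding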
The depositor's hits bear a star; . = no result given.

SMILES	Rin1 Abl inh	Arr AP2 block	GSK3beta inhib	Dyrk1A ADPGlo	GSK3 alpha inh	STK33 kinase inh	Arr AP2 CP1	GST-FITC bead
CC1CCCC(C)N1C(=O)COC(=O)CSc1ccc([N+](=O)[O-])cc1 (configuration not stated)	-1	75*	.	-6	.	.	-6	-5
C/C(=N\O)c1ccc(Cl)c(Cl)c1	.	.	4	.	-3	1	.	.
CC(=O)Oc1ccc2oc(/C=C/N(C)C)c([N+](=O)[O-])c2c1	-14	-7	-1	6	2	0	.	.
COc1ccc(N(C(=O)c2ccco2)C(C(=O)NC2CCCCC2)c2cccs2)cc1OC (configuration not stated)	-3	105*	2	1	-2	1	2	-11
Cn1c(SCC(=O)NC2CCCC2)nnc1-c1ccccn1	1	60*	1	-4	-1	0	-14	-9
CCc1ccc(N2CC(C(=O)OCc3csc(CC(=O)Nc4ccccc4C)n3)CC2=O)cc1 (configuration not stated)	0	62*	.	.	-43	-1	16	7
COc1cc(C(=O)NCC2(N(C)C)CCCCC2)ccc1OCc1ccccc1	4	20	3	-4	2	-1	.	.
Cc1ccc(N(CCC#N)C(=O)COC(=O)c2ccccn2)cc1	1	69*	4	-2	0	0	-6	-1
CC1CC(C)CN(C(=O)COC(=O)c2nccnc2N)C1 (configuration not stated)	2	63*	.	-4	0	1	14	1
CCOC(=O)c1cnn(-c2ccc(C(C)C)cc2)c1NC(=O)C1CCC1	1	99*	1	0	10	-1	-4	0
CCN1C(=O)/C(=C\N2CCCc3ccccc32)SC1=S	0	-3	-1	1	-2	-1	.	.
Cc1cnc2ncc3sccc3c2c1	2	9	0	50	17	3	.	.
CCOc1ccc(S(=O)(=O)NCCC(=O)N(CC)CC(=O)Nc2c(F)cccc2F)cc1	2	-2	0	1	0	1	.	.
CCOc1cccc(-c2c(C(=O)N/N=C(\C)c3ccccn3)nnn2-c2nonc2N)c1	-4	-1	3	4	32	1	.	.
C[C@@H](NCCCn1cnc2c(OCc3ccccc3)ncnc21)c1cccc2ccccc12	0	62*	.	.	.	.	1	-4
O=C(Nc1cccc(C(F)(F)F)c1)c1csc([C@@H]2O[C@H](CO)[C@H](O)[C@H](O)[C@H]2O)n1	-1	.	.	.	.	.	.	.
CN(C)c1ccc(NC(=O)COC(=O)Cn2nnc3ccccc32)cc1	1	61*	1	-5	1	-2	-5	-9
CCOC(=O)C1=CC[C@@H](c2ccccc2)N(S(=O)(=O)c2ccc(C)cc2)[C@H]1C#N	2	.	.	.	.	.	.	.
CCOC(=O)C1(Cc2cccc(Cl)c2)CCCN(C(=O)c2cn[nH]c2)C1 (configuration not stated)	-1	67*	0	1	1	-1	4	-8
Cc1ccc(OCC(=O)Nc2c(C)ccc3nsnc23)cc1	-1	0	1	-2	-3	-2	.	.
CC(=O)c1cccc(-c2ccnc3c2CC(C(=O)NCc2ccncc2)O3)c1 (configuration not stated)	-2	.	.	.	.	.	.	.
CC(=O)CSc1nnc(-c2ccc3c(c2)OCO3)o1	1	18	-2	22	10	0	.	.
COc1cc(OC)c(C(=O)OCC(=O)N2CCOCC2)cc1OC	-3	-4	3	-3	-1	0	.	.
COCCOc1ccc(C(F)(F)F)cc1NC(=O)CN1C(=O)NC2(CCc3ccccc32)C1=O (configuration not stated)	0	-8	0	8	0	0	.	.
CCN(CC)Cc1cc(C(C)(C)C)cc(N2CCOCC2)c1O	3	35	.	-3	.	.	.	.
SMILES	Rin1 Abl inh	Arr AP2 block	GSK3beta inhib	Dyrk1A ADPGlo	GSK3 alpha inh	STK33 kinase inh	Arr AP2 CP1	GST-FITC bead
CCn1c2ccccc2c2cc(CN3CCN(Cc4cc(OC)ccc4O)CC3)ccc21	5	8	2	2	19	-1	.	.
CC(C)Cn1c(N)c(C(=O)COC(=O)c2ccc(Br)cc2)c(=O)n(C)c1=O	-4	4	.	.	-6	-3	2	1
N#CC(C#N)=C1C=CC=CN1/C(=C\c1ccco1)C(=O)c1ccc(Br)cc1	0	-7	.	48	0	1	.	.
CC(OC(=O)CNC(=O)c1sc2ccccc2c1Cl)C(=O)NC1(C#N)CCCCC1 (configuration not stated)	-3	0	.	.	0	0	.	.
Cc1nc2ccc(F)cc2cc1C(=O)NCC1CCCO1 (configuration not stated)	3	105*	1	-1	.	.	11	0
Cc1ccc(C2=N/C(=C/N3CCOCC3)C(=O)O2)cc1	-3	27	2	9	2	-2	.	.
O=C(Nc1ccc(NC(=O)c2cccs2)c(Cl)c1)c1cccs1	1	55*	-1	7	0	-1	-6	-1
Cn1c(=O)n(C)c2cc(N3CCOCC3)c(NC(=O)c3ccc(F)cc3)cc21	0	41	-1	0	2	-2	19	15
COc1ccc(CN(Cc2cc3cc4c(cc3[nH]c2=O)OCO4)C(=O)NC2CCCCC2)cc1	-2	-1	3	2	-3	1	3	-5
O=C(CCN1C(=O)/C(=C/c2ccccc2)SC1=S)NNC(=O)c1cccnc1	-1	106*	2	5	-5	-2	10	1
CC1Cc2ccccc2N1C(=O)C(C)n1cc(C(F)(F)F)cc(Cl)c1=O (configuration not stated)	1	69*	.	.	-1	-2	-8	-8
COc1ccc(NC(=O)C2(C)CCN2Cc2ccc3ccccc3c2)cc1OC (configuration not stated)	-4	.	.	.	.	.	.	.
CCN(Cc1ccccc1)C(=O)c1cc(S(=O)(=O)N2CCOCC2)ccc1N1CCCC1	1	57*	-2	2	-1	0	-11	-2
COc1ccc(Nc2ncccc2C(=O)NCc2ccccc2)cc1	0	58*	3	-2	2	0	0	-1
CCc1nc2c(OCc3cc(Cl)cc(Cl)c3)cccn2c1N(C)C(=O)c1ccccc1F	-3	.	.	.	.	.	.	.
CC(C)c1nnc(NC(=O)Cc2ccccc2[N+](=O)[O-])s1	-1	58*	0	-4	-1	2	-6	4
